# Screening data as filed in PubChem.
# A selection: hits, their analogues and other compounds. The true share with any hit is near 3.3%.
# ATG4B inhibitor: blocks human ATG4B protease cleavage of LC3 substrate | Q9Y4P1 | ATG4B cleavage of LC3-PLA2, NBD-HPC fluorescence, 1 h | inhibition, % at 8.33 µM | 340,000 compounds, 0.51% hits; in the data active = inhibition above about 40%
# Target sequence (Q9Y4P1 whole entry, looked up): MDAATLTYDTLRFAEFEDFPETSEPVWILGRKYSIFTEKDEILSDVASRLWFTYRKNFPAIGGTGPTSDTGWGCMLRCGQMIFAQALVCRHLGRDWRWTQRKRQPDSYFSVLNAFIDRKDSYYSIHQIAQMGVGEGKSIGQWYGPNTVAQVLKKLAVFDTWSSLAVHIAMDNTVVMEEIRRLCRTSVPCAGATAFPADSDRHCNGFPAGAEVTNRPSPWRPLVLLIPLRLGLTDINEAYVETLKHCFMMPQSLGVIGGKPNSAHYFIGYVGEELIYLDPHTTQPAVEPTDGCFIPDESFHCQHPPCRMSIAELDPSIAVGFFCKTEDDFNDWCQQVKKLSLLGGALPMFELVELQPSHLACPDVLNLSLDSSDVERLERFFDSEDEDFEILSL
# Myeloid diff 2: promotes myeloid progenitor differentiation; AID 624256; calls only at 10 µM; ER-HoxA9 myeloid progenitors, lysozyme-GFP differentiation, flow cytometry; 360,000 compounds, 1% hits;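 active = normalized GFP-positive differentiation at or above the plate's own cutoff, the solvent-only control mean plus 3 SD; inconclusive = no clear call, values can overlap the other calls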;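 note: cells exposed to compound for four days before flow analysis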
# ABCB6 inh 2: inhibitors of human ABC transporter ABCB6 | Q9NP58 | AID 602162 | 360,000 compounds, 0.19% hits | K562-ABCB6 porphyrin accumulation, flow cytometry, 1 h; stronger effect = lower value | fluorescence ratio to DMSO, % at 10 µM;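 active = fluorescence ratio to DMSO below 75%, the collection mean minus 3 SD; inconclusive = too few cells collected in the well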;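 note: signal is porphyrin accumulated inside mitochondria; lower ratio means ABCB6 inhibition with less porphyrin fluorescence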
# Granule exo inh: lytic granule exocytosis inhibition. TALL-104 LAMP-1 surface exposure, flow cytometry; cells stimulated with thapsigargin and PMA. inhibition, % at 10 µM. 360,000 compounds, 0.66% hits;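 active = inhibition above about 55%, limit read from the data; inconclusive = no clear call, values can overlap the other calls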
# CendR NRP1 mod: modulators of CendR peptide binding to human neuropilin-1 | O14786 | FAM-RPARPAR peptide binding to NRP-1, fluorescence polarization | inhibition, % at 25 µM | 360,000 compounds, 0.85% hits | AID 602438;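 active = inhibition or corrected inhibition above about 18%, plus a signal ratio from 0.5 to 1.5, limit read from the data, passing the limit was not always enough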
# Arr AP2 block: blocks beta-arrestin peptide binding to AP2 adaptin; FITC-arrestin peptide / GST-AP2 beads, flow cytometry; AP2 beta2 appendage carries R879A mutation; inhibition, % at 10 µM; 340,000 compounds, 0.31% hits; AID 504490;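 active = inhibition above a set limit, near 3 SD of compounds lacking own fluorescence, cut at about 54% in these data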
#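 Material – AP2 appendage R879A on GSH beads · Buffer or medium – PBS with 0.05% Tween 20 and 0.1% BSA · Probe or stimulus – fluorescein-tagged arrestin peptide at 50 nM final · Incubation – compound with beads 12 min RT, then probe 1 h RT · Detection – high-throughput flow cytometry of beads, ex 488, em 535 nm · Evaluation – percent response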
# A number is an active result; . = inactive; ? = inconclusive; / = no result shown; + = active, no number; ! = not active in a repeat.
SMILES,ATG4B inhibitor,Myeloid diff 2,ABCB6 inh 2,Granule exo inh,CendR NRP1 mod,Arr AP2 block
O=C(CSc1nnc(CCCN2C(=O)c3cccc4cccc(c34)C2=O)n1-c1ccccc1)NCCCN1CCOCC1,.,.,.,.,.,.
O=C(Cn1cnc2c(cnn2-c2ccccc2)c1=O)Nc1cc(S(=O)(=O)N2CCOCC2)ccc1Cl,.,.,.,.,.,.
O=C1OC(c2ccccc2)(c2ccccc2)c2ccsc21,/,.,.,.,.,/
Cc1ccn(CC(=O)N2CCCC(N3CCN(c4cccc(C(F)(F)F)c4)CC3)C2)n1 (stereo unspecified),/,.,.,.,.,/
CC(C)(C)c1nnc(NC(=O)Cc2ccccc2[N+](=O)[O-])s1,.,.,.,.,.,.
Cc1ccc(C(=O)N/C(=C\c2ccccc2)C(=O)NCCCn2ccnc2)cc1,.,.,.,.,23,.
Cc1ccc(N(CC(=O)N(C)Cc2ccccc2)S(C)(=O)=O)cc1C,.,.,.,.,.,.
O=[N+]([O-])c1ccc(/C=N/NC(=S)Nc2ccc(Cl)cc2Cl)s1,.,.,.,94,.,.
CCOC(=O)N1CCN(C(=O)COc2ccc(S(=O)(=O)NCc3ccccc3)cc2)CC1,.,+,.,.,.,.
CC(=O)Nc1ccc(-c2ccnc3c2CC(C)(C(=O)NCC2CCOCC2)O3)cc1 (stereo unspecified),/,.,.,.,.,/
O=C(NCC1CCCO1)c1ccc2c(c1)S(=O)(=O)c1ccccc1C2=O (stereo unspecified),.,.,.,.,.,.
CCOC(=O)Cn1c(=O)n(Cc2ccco2)c(=O)c2ccc(C(=O)NC3CCCC3)cc21,.,.,.,.,33,.
O=C(CCCOc1ccccc1)N1CCc2ccccc2C1,.,.,.,.,.,.
O=C1N/C(=N/S(=O)(=O)Cc2ccccc2)S/C1=C/c1ccc2c(c1)OCO2,.,.,.,.,.,.
NC(=O)c1ccccc1N=Cc1cccnc1,.,.,.,.,33,.
Cc1ccc(N2C(=O)C3C4C=CC(CNC(=S)N5CCN(c6ccccc6)CC5)(O4)C3C2=O)cc1 (stereo unspecified),.,.,.,.,.,.
Cc1ccc(CN(Cc2ccccc2)C(=S)NCC(=O)NCc2cccnc2)o1,.,.,.,.,.,.
C#CCOCCOCCOCCNc1nc(N2CCN(C(=O)[C@H](CCC(=O)O)n3cc([C@@H](N)CCCCN)nn3)CC2)nc(N2CCN(C(=O)[C@H](CCCCN)n3cc([C@@H](N)CC(N)=O)nn3)CC2)n1,.,.,.,59,.,.
COc1ccccc1-c1ccc2c(c1)C(C)(Cc1cc(Cl)ccc1C(F)(F)F)C(=O)N2 (stereo unspecified),/,.,.,.,.,/
C#CCOCCOCCOCCNc1nc(N2CCN(C(=O)CCCCCCCCCCNC(=O)Cn3cc(C[C@@H](C)O)nn3)CC2)nc(N2CCN(C(=O)CCCCCCCCCCNC(=O)[C@H](CCCCN)n3cc(C[C@@H](C)CC)nn3)CC2)n1,.,.,.,.,.,.
O=C(CSc1ccccn1)Nc1nonc1[N+](=O)[O-],.,?,.,58.6,.,.
CC(NC(=O)CN1C(=O)NC2(CCCCC2)C1=O)c1ccc(S(N)(=O)=O)cc1 (stereo unspecified),.,.,.,.,.,.
Cc1oc(-c2ccccc2F)nc1CS(=O)(=O)CC(=O)NC1CCCC1,.,.,.,.,.,.
COCC(=O)NCCc1ccc(S(N)(=O)=O)cc1,.,+,.,.,.,.
CC(C)(C)NC(=O)NC12CC3CC(CC(C3)C1)C2,.,.,.,.,22,.
SMILES,ATG4B inhibitor,Myeloid diff 2,ABCB6 inh 2,Granule exo inh,CendR NRP1 mod,Arr AP2 block
Cc1cc(NC(=O)CSc2nnc(-c3ccncc3)n2Cc2ccccc2)n(-c2ccccc2)n1,.,.,.,.,.,.
CCOc1ncccc1C(=O)NC(C)CCc1ccccc1 (stereo unspecified),.,+,.,.,.,.
COc1cccc(NC(=O)CCN2C(=O)c3ccccc3S2(=O)=O)c1,.,.,.,.,.,.
O=C(CSc1nncs1)NNC(=O)c1ccccc1Br,.,.,.,.,20,.
Oc1ccc(Cl)cc1-c1cc(-c2ccccc2Cl)[nH]n1,.,.,.,.,.,.
COc1ccc(/C=C/CN2CCN(CCc3ccccc3)C(CCO)C2)cc1 (stereo unspecified),.,+,.,.,.,.
COc1ccc(-n2nnnc2SCC(=O)N(C)C2CCS(=O)(=O)C2)cc1 (stereo unspecified),.,.,.,.,26.5,.
Cc1nc2nc(CSc3nnc(C)s3)cc(=O)n2[nH]1,.,.,.,.,24!,.
Cc1cc(C)nc(N/N=C/C2=C(N3CCOCC3)C(=C\c3ccc(Cl)cc3)/CC2)n1,.,.,.,.,.,.
O=S(=O)(NCCc1csc(-c2cccnc2)n1)c1ccc2c(c1)OCCO2,.,+,.,.,.,.
